High-throughput results (PubChem)
INS promoter inh = TRM-6 insulin promoter activity inhibition | TRM-6 cells (human fetal islet line), insulin promoter-eGFP reporter, imaging; reporter expression induced with tamoxifen | inhibition, % at 2 µM | 0.9% of 130,000 active;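 active = inhibition above the mean plus 3 SD, with well images judged a real hit on visual review, cut at about 60% in these data, passing the limit was not always enough; inconclusive = inhibition over the cutoff but images rejected on review; inactive = inhibition not above the cutoff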
Insulin prom up = MIN6 insulin promoter up-regulation; MIN6 insulin promoter-GFP reporter, high-content imaging; active compounds read high; z-score at 5 µM; 0.3% of 190,000 active; AID 1625;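 active = z-score above 3 at 5 µM with at least 500 cells counted in the well; inconclusive = wells under 500 cells, flagged as cytotoxic or low count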
RAM inhibit = blocks the yeast RAM network; S. cerevisiae dse1pr::URA3 reporter, 5-FOA growth OD615, 2 d; analog-sensitive cbk1-as2 kinase mutant strain; inhibition, % at 50 µM; 1.8% of 190,000 active; AID 868;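 active = inhibition above a set limit, 3 SD over mean compound inhibition, cut at about 8.4% in these data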;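 note: 0% = DMSO-only wells with no growth and 100% = 10 µM 1-NA-PP1 full growth; inhibition rescues growth on 5-FOA so higher OD means more RAM inhibition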
Yeast growth inh = chemicals that inhibit yeast BB579 growth in restrictive medium (lifespan-shortening candidates); S. cerevisiae BB579 growth, OD615, 48 h; inhibition, % at 10 µM; 0.51% of 140,000 active; AID 804;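 active = inhibition above a set limit, 3 SD over the mean compound inhibition, cut at about 44% in these data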
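System: DeaD yeast strain BB579; buffer or medium: CSMM-D dextrose restrictive medium; technique: OD at 615 nm; schedule: 4 h cell preincubation, 48 h compound exposure, 30 °C humidified; doses: single 10 µM dose; controls: amphotericin B 10 µg/mL, positive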
Yeast lifespan up = yeast lifespan extension | S. cerevisiae growth with nicotinamide, OD615; deaD strain in restrictive glucose medium | inhibition of the nicotinamide effect, % at 10 µM | 0.68% of 130,000 active;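 active = inhibition above a set limit, placed 3 SD over the median of all compounds, cut at about 26% in these data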;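 note: 0% = nicotinamide-treated wells and 100% = cells grown without nicotinamide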
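System: Modified budding yeast, DeaD strain | Buffer or medium: Restrictive glucose medium | Also added: 1.5 mM nicotinamide | Doses: 10 µM single point, 0.25% DMSO | Schedule: 48 h compound exposure at 30 °C, humidified | Detection: Absorbance at 615 nm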
The depositor's hits bear a star; i = inactive; ? = inconclusive; . = not tested or not shown. The list is not random: actives were taken first. Their share in the collection is about 3%.

SMILES	INS promoter inh	Insulin prom up	RAM inhibit	Yeast growth inh	Yeast lifespan up
C/C(=N\N=C(N)N)c1ccc(Cl)c(Cl)c1	35	-0.9	2	.	.
O=C1C2=C(NC(=S)NC2c2ccc(Cl)cc2)NC(c2ccc(Cl)cc2)N1c1ccc(Cl)cc1 (stereo not given)	-39	0.35	0	-50	-8
COC(=O)c1ccc(OC(=O)CCN2c3ccccc3Sc3ccccc32)cc1	.	-0.13	11*	-19	5
COC(=O)c1cc2sccc2n1Cc1nc(-c2cccc(Cl)c2)oc1C	.	0.33	5	-6	10
COc1ccc(C(C(=O)OC(C)CN(C)C)c2ccccc2)cc1 (stereo not given)	26	0.92	1	-21	-3
CCOC(=O)c1c(NC(=O)c2ccc(C)cc2)sc2c1CC(C)(C)OC2	-34	.	10*	-56	4
CC(=O)c1cccc(S(=O)(=O)N2CCCC(c3nc(-c4ccc(C)o4)no3)C2)c1 (stereo not given)	-38	-0.82	9.3*	-51	-5
COc1ccccc1-c1cc(C(F)(F)F)c(C#N)c(=O)[nH]1	16	-0.1	4	.	.
Cn1c(SCC(=O)Nc2ccccc2)nc(O)cc1=O	-31	.	1	62*	-5
Cc1ccc(/C=C/C(=O)c2ccccc(=O)c2O)cc1C	14	0.39	1	99*	-10
COc1cc2c3nnc(-c4ccccc4)c-3cn(Cc3ccccc3F)c2cc1OC	i	.	4	.	.
COC(=O)c1ccc(N2CCCCC2)c(NS(=O)(=O)c2ccc(C)cc2)c1	19	-0.89	11*	-70	7
CCOC(=O)CN1C(=O)N[C@H](c2ccc(Br)cc2)C(C(C)=O)=C1C	5	-0.42	-1	-45	46*
COc1ccc(C(=O)NCc2nnc(SCC(=O)Nc3nc4ccccc4s3)o2)cc1OC	-8	-0.7	2	-15	-2
COc1cccc(Sc2ccccc2/C=N/NC(N)=O)c1	-28	-0.88	5	.	.
Cc1ccc(NC(=O)Nc2ccno2)cc1	.	-1.8	.	.	.
CC(C)OC(=O)n1c(=S)oc2ccccc21	42	2.2	-2	42	-8
CN(Cc1ccccc1)S(=O)(=O)c1cccc(C(=O)O)c1	0	-0.52	-1	.	.
O=C(/C=C/c1ccccc1)NC(NC(=S)Nc1cccc(Cl)c1)C(Cl)(Cl)Cl (stereo not given)	23	0.3	8.9*	-26	0
Cc1ccc2c(c1)N(CC(=O)OC(CC(C)C)C(=O)NC1CCCC1)C(=O)CO2 (stereo not given)	-25	2.4	8.7*	-9	-3
CC1(C)CC(NC(=O)CC2CCCCC2)CC(C)(C)N1	82*	.	1	-37	5
O=S(=O)(CCSc1nc2ccccc2o1)c1nc2ccccc2s1	52	.	2	-39	4
CC(=O)c1c(COC(=O)c2ccncc2)nc2ccccc2[n+]1[O-]	.	4.2*	1	-42	-9
Oc1ccc(Cl)cc1C=Nc1ccccc1Br	.	0.35	0	-40	24
CCOC(=O)Cn1c(=O)c(-c2ccccc2N)nc2ccccc21	.	-0.09	.	.	.
SMILES	INS promoter inh	Insulin prom up	RAM inhibit	Yeast growth inh	Yeast lifespan up
CCCCCCCCOC(=O)CCc1c(C)[nH]c(=S)[nH]c1=O	45	-0.01	8.8*	-42	-9
COCCOC(=O)/C(=C/c1ccc(OC(=O)c2ccccc2)cc1)C(C)=O	.	0.3	-1	-44	39*
CCOC(=O)c1oc2ccccc2c1CSc1nnnn1-c1ccc(OC)cc1	14	0.13	7	-65	2
O=C(COC(=O)CCCOc1ccc(Cl)cc1Cl)Nc1cccc(Cl)c1	-160	-0.03	11*	24	-4
CC(C)(C)OC(=O)N[C@@H](CC(=O)OCc1ccccc1)C(=O)O	.	0.35	0	.	.
Cc1[nH]n(-c2nc(-c3ccc(Cl)cc3)cs2)c(=O)c1N=Nc1ccc(O)cc1	.	-1.5	9.8*	.	.
CN1C(=O)C(O)(CC(=O)c2ccccc2O)c2cc(Br)ccc21 (stereo not given)	.	-0.53	-1	54*	-10
Cc1ccc(C)c(OCCn2cc(/C=C(\C#N)C(=O)NCC3CCCO3)c3ccccc32)c1 (stereo not given)	45	0.16	7	-2	-7
CCCCn1cnc2c([nH]c3cc(OC)ccc32)c1=O	-34	-0.58	1	-8	-22
O=C(CSc1nnc(SCc2ccccc2)s1)N/N=C/c1c(Cl)cccc1Cl	0	0.73	10*	-23	14
CCc1nnc2c3cnn(-c4ccccc4)c3ncn12	78*	1.2	4	-71	-20
CC(NCC(O)COCCC12CC3CC(CC(C3)C1)C2)c1ccccc1 (stereo not given)	-32	-1.3	-1	.	.
CCCCSc1nc2c(cnn2-c2ccc(Cl)cc2)c(=O)[nH]1	16	-0.63	1	-30	-21
CN(C)S(=O)(=O)c1cc(NC(=O)COC(=O)Cc2cccc3ccccc23)ccc1Cl	.	1.1	8.7*	-20	-1
NS(=O)(=O)c1cc(C(=O)OCC(=O)Nc2ccc(N3CCCCC3)cc2)ccc1Cl	.	-0.63	.	.	.
Nc1nc(-c2cc3ccccc3o2)cs1	.	-0.46	.	.	.
COc1ccc(-c2ccnc(SCC(=O)c3ccc(Cl)cc3)n2)cc1	.	-0.18	8.9*	-35	-3
CN(c1cccnc1)c1ncnc2[nH]ncc12	.	-0.62	.	.	.
C=CCCCCCCCCC(=O)NN	58	-0.01	0	39	-5
CC1(C(=O)N(Cc2ccccc2)Cc2ccccc2)CC1(Br)Br (stereo not given)	-121	0.1	8.8*	-24	5
Cn1cc(CN2CCC[C@H]2CO)c(-c2cccc(Cl)c2)n1	.	0.05	2	.	.
Cc1nn(-c2ccccc2)c(Cl)c1/C=N/NS(=O)(=O)c1ccc(Br)cc1	69*	-0.27	3	-45	7
COc1ccc(-n2ncc3c(NCc4ccc5c(c4)OCO5)ncnc32)cc1	75*	1.3	2	-37	-3
Cc1ccc2cc(C#N)c(SCC(=O)N3CCCc4ccccc43)nc2c1C	-30	.	9.2*	-48	-2
Cc1c(Nc2ncnc3c2cnn3-c2ccccc2)c(=O)n(-c2ccccc2)n1C	10	0.52	5	-67	-1
SMILES	INS promoter inh	Insulin prom up	RAM inhibit	Yeast growth inh	Yeast lifespan up
CCn1c(Sc2nc(C)nc3scc(-c4cccs4)c23)n[nH]c1=O	.	-1.2	-1	99*	-7
O=C(c1cc2ccc([N+](=O)[O-])cc2oc1=O)N1CCOCC1	.	-1	-1	.	.
COc1ccc2[nH]c3c(Cl)ncnc3c2c1	.	0.14	0	56*	-8
Cc1ccc(C(C2=C(O)CC(C)(C)CC2=O)C2C(=O)CC(C)(C)CC2=O)o1 (stereo not given)	.	0.41	-1	-12	44*
NC(=S)NC(=O)/C=C/c1ccccc1	43	-0.14	0	.	.
CCOC(=O)c1cc(-c2ccc(Cl)cc2)nc2onc(C)c12	-21	-0.63	9.8*	-30	-2
CC1CN(Cc2nc3ccccc3c(=O)[nH]2)CC(C)O1 (stereo not given)	33	.	3	.	.
